Each block holds one compound with its values, some of them ahead of it.
Key:
[1] = molecular target: T1, Proteasome Macropain subunit MB1 (Homo sapiens, UniProt P28074); assay: Inhibition of human chymotrypsin-like activity of 20S proteasome using Suc-LLVY-AMC as substrate pre-incubated for 10 mins followed by substrate addition and measured after 1 hr by spectrofluorimetry
T1 sequence (P28074 whole entry): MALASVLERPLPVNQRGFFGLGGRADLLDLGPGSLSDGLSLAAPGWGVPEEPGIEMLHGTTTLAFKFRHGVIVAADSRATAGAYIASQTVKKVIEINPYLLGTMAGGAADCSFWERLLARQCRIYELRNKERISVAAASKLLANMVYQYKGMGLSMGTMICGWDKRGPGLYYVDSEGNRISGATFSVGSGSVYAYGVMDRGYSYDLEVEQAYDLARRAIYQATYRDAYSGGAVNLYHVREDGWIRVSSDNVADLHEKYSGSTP

[2] = Half life in BALB/c mouse liver microsomes at 1 uM pre-incubated for 5 mins followed by NADP+ addition and measured up to 20 mins by LC-MS analysis; format: ADME, Microsome
How it was run: (§1)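 Mixture held 1 µM compound, 0.5 mg/mL microsomal protein (in-house pooled Balb/c mouse or pooled human), 100 mM Tris-HCl pH 7.4, and an NADPH-generating system (5 mM isocitric acid, 0.2 U/mL isocitric dehydrogenase, 5 mM MgCl2, 1 mM NADP+). Preincubated 5 min at 37 °C, started with NADP+, sampled at 0, 5, 10, 20 min. Quenched with cold acetonitrile containing 1 µM phenytoin internal standard. Compound loss measured by LC-MS/MS. Controls omitted NADPH and/or microsomes.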

[3] = Half life in rat liver microsomes at 1 uM pre-incubated for 5 mins followed by NADP+ addition and measured up to 20 mins by LC-MS analysis; format: ADME, Microsome
U-266 = assay: Cytotoxicity against human U266B1 cells assessed as cell viability measured after 72 hrs by celltiter96 aqueous cell proliferation assay; format: functional, cell-based; details: U-266, 72 h
How it was run: (§2)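 Suspension cells in log phase plated at 5000 (RPMI8226) or 10000 (U266B1) cells per well. Viability read after 72 h by MTS-type CellTiter 96 AQueous One assay on a plate reader. IC50 reported, three repeats.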

[4] = Intrinsic clearance in monkey liver microsomes at 1 uM pre-incubated for 5 min followed by NADP+ addition and measured up to 20 mins by LC-MS analysis; format: ADME, Macaca mulatta, Microsome; details: rhesus monkey, read-out: CLH
[5] = Half life in dog liver microsomes at 1 uM pre-incubated for 5 mins followed by NADP+ addition and measured up to 20 mins by LC-MS analysis; format: ADME, Canis lupus familiaris, Microsome
[6] = Half life in human liver microsomes at 1 uM pre-incubated for 5 mins followed by NADP+ addition and measured up to 20 mins by LC-MS analysis; format: ADME, Microsome; how it was run: as §1
[7] = Intrinsic clearance in dog liver microsomes at 1 uM pre-incubated for 5 mins followed by NADP+ addition and measured up to 20 mins by LC-MS analysis; format: ADME, Canis lupus familiaris, Microsome; details: read-out: CLH
[8] = Half life in monkey liver microsomes at 1 uM pre-incubated for 5 mins followed by NADP+ addition and measured up to 20 mins by LC-MS analysis; format: ADME, Macaca mulatta, Microsome; details: rhesus monkey
[9] = Intrinsic clearance in rat liver microsomes at 1 uM pre-incubated for 5 mins followed by NADP+ addition and measured up to 20 mins by LC-MS analysis; format: ADME, Microsome; details: read-out: CLH
ARH-77 = assay: Antitumour activity against human ARH77 cells xenografted in nude mouse assessed as tumor growth at 5mg/kg, iv dosed at day 1 ,4, 8 ,11, 15 and 18 for 3 weeks and measured every 2 days by caliper method relative to control; format: functional
How it was run: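 Nude mice given subcutaneous 1 × 10^7 ARH77 cells. Randomized at mean tumour 100-150 mm3 into treatment and control groups, n = 5. Dosed i.v. 5 mg/kg on days 1, 4, 8, 11, 15 and 18 for 3 weeks. Tumours sized by caliper, V = length×width²/2, RTV = Vt/V0. T/C% = mean RTV treated / mean RTV control × 100.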

[10] = Intrinsic clearance in BALB/c mouse liver microsomes at 1 uM pre-incubated for 5 mins followed by NADP+ addition and measured up to 20 mins by LC-MS analysis; format: ADME, Microsome; details: read-out: CLH; how it was run: as §1
[11] = molecular target: Voltage-gated inwardly rectifying potassium channel KCNH2 (Homo sapiens, UniProt Q12809); assay: Inhibition of human ERG in HEK293 cells assessed as effect on QT interval; format: cell-based
[12] = Intrinsic clearance in human liver microsomes at 1 uM pre-incubated for 5 min followed by NADP+ addition and measured up to 20 mins by LC-MS analysis; format: ADME, Microsome; details: read-out: CLH; how it was run: as §1
RPMI-8226 = assay: Cytotoxicity against human RPMI8226 cells assessed as cell viability measured after 72 hrs by celltiter96 aqueous cell proliferation assay; format: functional, cell-based; details: RPMI-8226, 72 h; how it was run: as §2

Voltage-gated inwardly rectifying potassium channel KCNH2, sequence (Q12809 whole entry): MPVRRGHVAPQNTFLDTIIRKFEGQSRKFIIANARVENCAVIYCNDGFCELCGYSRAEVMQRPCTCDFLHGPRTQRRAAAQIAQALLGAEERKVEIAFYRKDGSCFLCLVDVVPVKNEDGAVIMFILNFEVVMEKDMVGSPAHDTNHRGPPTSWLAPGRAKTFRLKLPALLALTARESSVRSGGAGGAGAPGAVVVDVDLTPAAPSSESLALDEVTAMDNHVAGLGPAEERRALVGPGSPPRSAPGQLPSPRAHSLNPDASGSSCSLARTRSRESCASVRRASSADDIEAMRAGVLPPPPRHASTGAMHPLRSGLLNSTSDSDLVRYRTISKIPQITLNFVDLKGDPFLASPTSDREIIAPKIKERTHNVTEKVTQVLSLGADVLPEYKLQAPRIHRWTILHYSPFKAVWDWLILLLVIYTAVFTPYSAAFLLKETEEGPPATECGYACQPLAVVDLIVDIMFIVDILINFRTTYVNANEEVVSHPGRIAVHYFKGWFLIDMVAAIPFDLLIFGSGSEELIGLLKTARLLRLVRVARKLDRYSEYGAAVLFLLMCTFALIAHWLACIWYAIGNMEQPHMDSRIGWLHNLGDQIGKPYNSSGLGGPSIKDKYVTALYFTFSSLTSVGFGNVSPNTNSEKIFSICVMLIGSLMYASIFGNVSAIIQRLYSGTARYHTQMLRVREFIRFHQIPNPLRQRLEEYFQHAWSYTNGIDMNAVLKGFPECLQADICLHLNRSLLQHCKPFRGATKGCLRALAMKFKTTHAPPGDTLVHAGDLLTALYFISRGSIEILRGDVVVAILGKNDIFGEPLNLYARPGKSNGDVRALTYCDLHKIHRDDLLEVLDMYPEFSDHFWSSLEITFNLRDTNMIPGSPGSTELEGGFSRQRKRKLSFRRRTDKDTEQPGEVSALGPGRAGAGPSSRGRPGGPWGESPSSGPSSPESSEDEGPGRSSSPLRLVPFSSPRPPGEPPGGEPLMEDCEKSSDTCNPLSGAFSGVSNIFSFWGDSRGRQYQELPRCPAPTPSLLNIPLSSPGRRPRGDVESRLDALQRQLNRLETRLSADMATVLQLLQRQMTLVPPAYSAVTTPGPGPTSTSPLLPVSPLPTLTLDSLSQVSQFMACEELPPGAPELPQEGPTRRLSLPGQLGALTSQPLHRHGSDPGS

Compound: COC[C@H](NC(=O)[C@H](CCc1ccccc1)NC(=O)c1cc(C)on1)C(=O)N[C@@H](Cc1ccccc1)C(=O)N[C@@H](CC(C)C)C(=O)[C@@]1(C)CO1
IC50 ([1]; read-out: IC50): 50.9 nM

Compound: CC[C@H](NC(=O)[C@H](CC(C)C)NC(=O)[C@H](CCc1ccccc1)NC(=O)CN1CCOCC1)C(=O)N[C@@H](CC(C)C)C(=O)[C@@]1(C)CO1
IC50 ([1]; read-out: IC50): 98.2 nM

Compound: CC(C)C[C@H](NC(=O)[C@H](CCc1ccccc1)NC(=O)CN1CCOCC1)C(=O)N[C@@H](Cc1ccccc1)C(=O)N[C@@H](Cc1ccccc1)C(=O)[C@@]1(C)CO1
IC50 ([1]; read-out: IC50): 140 nM

Compound: Cc1cc(C(=O)N[C@@H](CCc2ccccc2)C(=O)N[C@H](C(=O)N[C@@H](Cc2ccccc2)C(=O)N[C@@H](CC(C)C)C(=O)[C@@]2(C)CO2)[C@@H](C)O)no1
IC50 ([1]; read-out: IC50): 48.3 nM

Compound: CC(C)C[C@H](NC(=O)[C@H](CCc1ccccc1)NC(=O)CN1CCOCC1)C(=O)N[C@@H](Cc1ccccc1)C(=O)N[C@@H](CCc1ccccc1)C(=O)[C@@]1(C)CO1
IC50 ([1]; read-out: IC50): 729 nM

Compound: CC(C)C[C@H](NC(=O)[C@H](CCc1ccccc1)NC(=O)CN1CCOCC1)C(=O)NCC(=O)N[C@@H](CC(C)C)C(=O)[C@@]1(C)CO1
IC50 [1]: Not Active

Compound: Cc1cc(C(=O)N[C@@H](CCc2ccccc2)C(=O)N[C@@H](CC2CCCC2)C(=O)N[C@@H](Cc2ccccc2)C(=O)N[C@@H](CC(C)C)C(=O)[C@@]2(C)CO2)no1
IC50 ([1]; read-out: IC50): 36.6 nM

Compound: CC(C)C[C@H](NC(=O)[C@H](CCc1ccccc1)NC(=O)CN1CCOCC1)C(=O)N[C@@H](Cc1ccccc1)C(=O)N[C@@H](CC(C)C)C(=O)[C@@]1(C)CO1 [CARFILZOMIB]
half-life at 1 µM [2]: 20.4 s
half-life at 1 µM [3]: 37.2 s
IC50 (U-266): 35.7 nM
microsomal CLint at 1 µM [4]: > 1390 µL/min/mg
half-life at 1 µM [5]: 14.6 s
half-life at 1 µM [6]: 17.2 s
microsomal CLint at 1 µM [7]: 5670 µL/min/mg
half-life at 1 µM [8]: < 60 s
microsomal CLint at 1 µM [9]: 2230 µL/min/mg
T/C (ARH-77): 34.6%
microsomal CLint at 1 µM [10]: 4100 µL/min/mg
IC50 [11]: 92100 nM
microsomal CLint at 1 µM [12]: 4850 µL/min/mg
IC50 (RPMI-8226): 39.1 nM

Compound: CCCC[C@H](NC(=O)[C@H](Cc1ccccc1)NC(=O)[C@H](CC(C)C)NC(=O)[C@H](CCc1ccccc1)NC(=O)CN1CCOCC1)C(=O)[C@@]1(C)CO1
IC50 ([1]; read-out: IC50): 52.2 nM

Compound: Cc1cc(C(=O)N[C@@H](CCc2ccccc2)C(=O)N[C@H](C(=O)N[C@@H](Cc2ccccc2)C(=O)N[C@@H](CC(C)C)C(=O)[C@@]2(C)CO2)C2CC2)no1
IC50 ([1]; read-out: IC50): 32 nM

Compound: Cc1cc(C(=O)N[C@H](C(=O)N[C@@H](CC(C)C)C(=O)N[C@@H](Cc2ccccc2)C(=O)N[C@@H](CC(C)C)C(=O)[C@@]2(C)CO2)C2CC2)no1
IC50 ([1]; read-out: IC50): 43.1 nM

Compound: COC[C@H](NC(=O)c1cc(C)on1)C(=O)NCC(=O)N[C@@H](Cc1ccccc1)C(=O)N[C@@H](CC(C)C)C(=O)[C@@]1(C)CO1
IC50 [1]: Not Active

Compound: CC(C)C[C@H](NC(=O)[C@H](CCc1ccccc1)NC(=O)CN1CCOCC1)C(=O)N[C@@H](Cc1cc2ccccc2s1)C(=O)N[C@@H](CC(C)C)C(=O)[C@@]1(C)CO1
IC50 (U-266): 80.5 nM
IC50 ([1]; read-out: IC50): 37.5 nM
IC50 (RPMI-8226): 86.6 nM

Compound: CCCC[C@H](NC(=O)[C@H](CC(C)C)NC(=O)[C@H](CCc1ccccc1)NC(=O)CN1CCOCC1)C(=O)N[C@@H](CC(C)C)C(=O)[C@@]1(C)CO1
IC50 ([1]; read-out: IC50): 162 nM

Compound: Cc1cc(C(=O)N[C@@H](CCc2ccccc2)C(=O)N[C@H](C(=O)N[C@@H](Cc2ccccc2)C(=O)N[C@@H](CC(C)C)C(=O)[C@@]2(C)CO2)C2CCCCC2)no1
IC50 (U-266): 23.2 nM
IC50 ([1]; read-out: IC50): 30.8 nM
IC50 (RPMI-8226): 14.7 nM

Compound: CC[C@H](NC(=O)[C@H](CCc1ccccc1)NC(=O)c1cc(C)on1)C(=O)N[C@@H](Cc1ccccc1)C(=O)N[C@@H](CC(C)C)C(=O)[C@@]1(C)CO1
IC50 (U-266): 45.5 nM
IC50 ([1]; read-out: IC50): 36.8 nM
IC50 (RPMI-8226): 47 nM

Compound: Cc1cc(C(=O)N[C@@H](CCc2ccccc2)C(=O)N[C@@H](Cc2ccccn2)C(=O)N[C@@H](Cc2ccccc2)C(=O)N[C@@H](CC(C)C)C(=O)[C@@]2(C)CO2)no1
IC50 [1]: Not Active

Compound: CC[C@H](NC(=O)[C@H](Cc1ccccc1)NC(=O)[C@H](CC(C)C)NC(=O)[C@H](CCc1ccccc1)NC(=O)CN1CCOCC1)C(=O)[C@@]1(C)CO1
IC50 ([1]; read-out: IC50): 77.1 nM

Continued, in another order:

IC50 [1]: Not Active
Compound: Cc1cc(C(=O)N[C@@H](CCc2ccccc2)C(=O)N[C@@H](Cc2cscn2)C(=O)N[C@@H](Cc2ccccc2)C(=O)N[C@@H](CC(C)C)C(=O)[C@@]2(C)CO2)no1

IC50 ([1]; read-out: IC50): 20.6 nM
Compound: Cc1cc(C(=O)N[C@@H](Cc2cscn2)C(=O)N[C@@H](CC(C)C)C(=O)N[C@@H](Cc2ccccc2)C(=O)N[C@@H](CC(C)C)C(=O)[C@@]2(C)CO2)no1

IC50 ([1]; read-out: IC50): 41.5 nM
Compound: Cc1cc(C(=O)N[C@@H](CC(C)C)C(=O)N[C@@H](CC(C)C)C(=O)N[C@@H](Cc2ccccc2)C(=O)N[C@@H](CC(C)C)C(=O)[C@@]2(C)CO2)no1

IC50 ([1]; read-out: IC50): 30.6 nM
Compound: COC[C@H](NC(=O)c1cc(C)on1)C(=O)N[C@@H](CC(C)C)C(=O)N[C@@H](Cc1ccccc1)C(=O)N[C@@H](CC(C)C)C(=O)[C@@]1(C)CO1

IC50 ([1]; read-out: IC50): 52.1 nM
Compound: CC(C)C[C@H](NC(=O)[C@H](Cc1cscn1)NC(=O)CO)C(=O)N[C@@H](Cc1ccccc1)C(=O)N[C@@H](CC(C)C)C(=O)[C@@]1(C)CO1

IC50 ([1]; read-out: IC50): 25.5 nM
Compound: Cc1cc(C(=O)N[C@@H](Cc2cc3ccccc3[nH]2)C(=O)N[C@@H](CC(C)C)C(=O)N[C@@H](Cc2ccccc2)C(=O)N[C@@H](CC(C)C)C(=O)[C@@]2(C)CO2)no1

IC50 ([1]; read-out: IC50): 34.1 nM
Compound: CC(C)C[C@H](NC(=O)[C@H](Cc1cc2ccccc2s1)NC(=O)CN1CCOCC1)C(=O)N[C@@H](Cc1ccccc1)C(=O)N[C@@H](CC(C)C)C(=O)[C@@]1(C)CO1
IC50 (U-266): 33.2 nM
IC50 (RPMI-8226): 53.8 nM

IC50 ([1]; read-out: IC50): 64.8 nM
Compound: CC(C)C[C@H](NC(=O)[C@H](Cc1cscn1)NC(=O)c1cc(Cl)ccc1Cl)C(=O)N[C@@H](Cc1ccccc1)C(=O)N[C@@H](CC(C)C)C(=O)[C@@]1(C)CO1

IC50 ([1]; read-out: IC50): 38.8 nM
Compound: CC(C)C[C@H](NC(=O)[C@H](Cc1cscn1)NC(=O)c1cnccn1)C(=O)N[C@@H](Cc1ccccc1)C(=O)N[C@@H](CC(C)C)C(=O)[C@@]1(C)CO1

IC50 ([1]; read-out: IC50): 26.8 nM
Compound: CC(C)C[C@H](NC(=O)[C@H](CCc1ccccc1)NC(=O)CN1CCOCC1)C(=O)N[C@@H](Cc1cscn1)C(=O)N[C@@H](CC(C)C)C(=O)[C@@]1(C)CO1
IC50 (U-266): 56.5 nM
IC50 (RPMI-8226): 76.9 nM

IC50 ([1]; read-out: IC50): 44.9 nM
Compound: CC(C)C[C@H](NC(=O)[C@H](Cc1ccsc1)NC(=O)CN1CCOCC1)C(=O)N[C@@H](Cc1ccccc1)C(=O)N[C@@H](CC(C)C)C(=O)[C@@]1(C)CO1
IC50 (U-266): 23.8 nM
IC50 (RPMI-8226): 34.6 nM

IC50 ([1]; read-out: IC50): 56.5 nM
Compound: Cc1cc(C(=O)NCC(=O)N[C@@H](CC(C)C)C(=O)N[C@@H](Cc2ccccc2)C(=O)N[C@@H](CC(C)C)C(=O)[C@@]2(C)CO2)no1

IC50 ([1]; read-out: IC50): 60.7 nM
Compound: Cc1cc(C(=O)N[C@@H](Cc2ccccn2)C(=O)N[C@@H](CC(C)C)C(=O)N[C@@H](Cc2ccccc2)C(=O)N[C@@H](CC(C)C)C(=O)[C@@]2(C)CO2)no1
